Assay results: article PMC12069899 (Acta Pharmaceutica Sinica. B, 2024)
No end group written: not given here.

Legend:
[1] = tested on: TRPV4 channel; experiment: Whole-cell patch clamp, GSK101-evoked TRPV4 currents in HEK293; type: cell-based; conditions: GSK101 0.3 μmol/L, extracellular; ∼25 °C
Summary of the method: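 HEK293 cells were transiently transfected with TRPV4 by lipofection. Whole-cell voltage clamp was performed 24 h after transfection at ~25 °C; currents were filtered at 2 kHz and digitized at 10 kHz. Current was evoked by the TRPV4 activator GSK101, with GSK219 as the selective inhibitor. Test compound stock was freshly diluted in normal saline.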

[2] = tested on: mice (conditioned place preference); experiment: Conditioned place preference; type: in vivo, mouse; conditions: s.c.; morphine 10 mg/kg; P10581 2 μg/kg, 100 μL; n = 5
Summary of the method: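 Two-chamber boxes (20 × 20 × 20 cm), one with vertical black-white stripes and one with horizontal stripes. Conditioning training was repeated for 4 days. On Day 5, 24 h after the final dose, mice were placed in the central chamber with free access to both chambers for 15 min. Score = time on the drug-paired side postconditioning minus preconditioning. Dosing was blinded.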

[3] = tested on: rats (analgesic tolerance, CCI); experiment: Chronic analgesic tolerance in CCI neuropathic pain; type: in vivo, rat
[4] = tested on: TRPV4 channel; experiment: Analgesia in homozygous Trpv4−/− mice, CFA pain; type: in vivo, mouse; conditions: 5 mg/kg, 2 h or 3 h post-injection; n = 4–5
[5] = tested on: TRPC1 and TRPC6; conditions: MS channels in DRG neurons; ref [27]; cited from earlier work
[6] = tested on: Piezo1/Piezo2 channel; conditions: ref [63], [64]; cited from earlier work
[7] = tested on: rats (thermal pain); experiment: Thermal laser test of hot pain; type: in vivo, rat; conditions: i.d. 1200 ng/kg, 5 μL; laser 52.5 ± 0.5 °C; n = 5
[8] = tested on: rats (cold pain); experiment: Cold plantar test; type: in vivo, rat; conditions: i.d. 1200 ng/kg, 5 μL; n = 5
[9] = tested on: stretch-activated cationic currents in mammalian astrocytes, cardiomyocytes, and the central nervous system; conditions: ref [23], [24], [25], [26]; cited from earlier work
[10] = tested on: rats (mechanical hyperalgesia induced by Carr.); experiment: Randall–Selitto test, carrageenan inflammatory pain, peptide given i.d.; type: in vivo, Sprague–Dawley rat
Summary of the method: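 SD rats (180–220 g) received Carr. (1%, 5 μL) i.d. into the right hindpaw after baseline PWT. Test compound was given i.d. in 5 μL at the inflamed site 1.5 h after Carr. PWT was measured 2 h after dosing. AUC (g·min) was calculated per rat, and ΔPWT = PWT(post-drug) − PWT(pre-drug). Saline was the control. Dosing was blinded; mean ± SEM.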

[11] = tested on: rats (mechanical hyperalgesia and neuropathic pain); conditions: ref [1], [27]; cited from earlier work

Molecule: CC(C)C[C@H](NC(=O)c1cc2ccccc2s1)C(=O)N1CCN(C(=O)[C@H](CO)NS(=O)(=O)c2ccc(Cl)cc2Cl)CC1 [GSK101]
- activation of TRPV4 current [1]: robust increase in the currents

Molecule: CN1CC[C@]23c4c5ccc(O)c4O[C@H]2[C@@H](O)C=C[C@H]3[C@H]1C5 [morphine]
- CPP preference score [2]: significantly increased CPP scores
- loss of anti-hyperalgesic effect on repeated injection ([3]; i.d. 5 mg/kg twice a day, CCI): completely lost its anti-hyperalgesic effect from Day 4
- chronic tolerance after repeated injections ([3]; i.d. twice a day, 9 days, from Day 8 after CCI, morphine 5 mg/kg, P10581 8 μg/kg): time-dependent decrease in PWT
- anti-hyperalgesic effect of morphine in WT vs. Trpv4-deficient mice [4]: equally effective in the anti-hyperalgesic effects among wild-type and Trpv4-deficient mice

Molecule: GsMTx4 (GCLEFWWKCNPNDDKCCRPKLKCSKLFKLCNFSF; ends and bridges not checked; cysteine pairing not given here; UniProt Q7YT39 47-80, looked up)
- channel sensitivity to GsMTx4 [5]: GsMTx4-sensitive
- channel sensitivity to GsMTx4 [6]: sensitive to GsMTx4
- effect on paw withdrawal latency (PWL), hot pain [7]: did not change their PWL when compared to the saline group
- effect on PWL, cold pain [8]: neither P10581 nor GsMTx4 at 1200 ng/kg (i.d. 5 μL) affected PWL following cold stimulus
- inhibition of stretch-activated cationic currents [9]: inhibit stretch-activated cationic currents
- effect on PWT at low dose ([10]; i.d. 0.6 μg/kg, 5 μL, n = 6): only a mild impact on PWT
- IC50 for anti-hyperalgesic effect (ΔPWT) ([10]; i.d., 2 h after injection, Hill equation fit, n = 5 per group, mean ± SEM): 689.3 ± 21.5 ng/kg
- dose dependence of analgesic effect ([10]; i.d., Fig. 1G): dose-dependent
- reduction of mechanical hyperalgesia and neuropathic pain [11]: reduce mechanical hyperalgesia and neuropathic pain in rats
